Like-named read-outs stand apart in the source and are kept apart here. Where only a bound is given, the exact number is not on record here.

What is called EC50 is the concentration at which the effect is half-maximal.

Data set [1] deals with HSV-1. Nature of the data set: HSV-1 titer from compound-treated RPE cells, plaque assay on Vero-E6 cells. It counts as cell-based, Herpes simplex virus 1. The conditions noted are these: HSV-1, RPE cells; repeated CTG, CTxG and virus titration. The method, boiled down:
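RPE cells (~4 × 10^4/well) grown 24 h, then switched to DMEM-F12 with 0.2% BSA, 2 mM L-glutamine, 0.35% NaHCO3 and 1 μg/mL TPCK-trypsin. Three-fold dilutions of test compound (seven concentrations from 30 μM); HSV-1 infection at MOI 1. Supernatants collected at cytopathic effect (typically 24–72 hpi), serially diluted in PBS, plaqued on Vero-E6 under overlay, fixed; titers as PFU/ml.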

The nature of a further data set: in vitro. To be noted: human.
For another data set, the system named is RPE cells. To be noted: human.
Data set [2] concerns FLUAV (influenza A/WSN/33(H1N1) virus). Nature of the data set: microbe, parasite or virus in culture. Type of data set: cell-based.
Data set [3] deals with HSV-1. The data set can be described thus: Viability and death of HSV-1-infected RPE cells. Type of data set: cell-based, Herpes simplex virus 1.
Data set [4] relates to EV1. The data set can be described thus: microbe, parasite or virus in culture. Type of data set: cell-based, Echovirus 1.
For data set [5], the system named is ZIKV FB-GWUH-2016 strain. Nature of the data set: ZIKV titer from compound-treated RPE cells, plaque assay on Vero-E6 cells. It counts as cell-based, Zika virus. The conditions noted are these: ZIKV, RPE cells; repeated CTG, CTxG and virus titration. The method, boiled down: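 Medium for ZIKV infection: DMEM-F12 with 2% FBS, 2 mM L-glutamine, 0.25% sodium bicarbonate and 50 U/ml PenStrep, applied after 24 h growth of ~4 × 10^4 RPE cells/well. Test compound added in seven three-fold dilutions from 30 μM; infection at MOI 1. Media harvested at cytopathic effect (typically 24–72 hpi), serially diluted in PBS, plaque-titrated on Vero-E6 (PFU/ml). EC50 from variable-slope non-linear regression or Hill fit.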

Data set [6] deals with FLUAV (influenza A/WSN/33(H1N1) virus). Nature of the data set: microbe, parasite or virus in culture. To be noted: for EC50: Influenza A virus, H1N1|WSN, RPE. It counts as cell-based.
The test system of data set [7] is EV1. The data set can be described thus: microbe, parasite or virus in culture. Type of data set: cell-based, Echovirus 1. This is another data set of the same source.
For data set [8], the system named is ZIKV FB-GWUH-2016 strain. Nature of the data set: Viability and death of ZIKV-infected RPE cells. It counts as cell-based, Zika virus. To be noted: for EC50: Zika virus, RPE.
For data set [9], the system named is RVFV (rRVFVΔNSs::Katushka). Nature of the data set: microbe, parasite or virus in culture. It counts as cell-based, Rift Valley fever virus.

Regarding `Nc1ccn([C@@H]2O[C@H](CO)[C@@H](O)C2(F)F)c(=O)n1` [Gemcitabine], the “antiviral activity in repeat experiments” value (in the data set on HSV-1 [1]; in data set [2]; with EV1 [4]; in the data set on ZIKV FB-GWUH-2016 strain [5]) was “confirmed antiviral activity” throughout. Moreover, the results for the CC50 in “in vitro” (CC50 CTG), in “in vitro” (CC50 CTxG) and with RPE cells were greater than 30 µM, greater than 30 µM and 21.8 µM, respectively. The EC50 in data set [2] (Influenza A virus, H1N1|WSN, read-out: EC50 other) was 890 nM; in the data set with HSV-1 [3] (Human alphaherpesvirus 1, RPE, read-out: EC50 CTG) it was 50 nM; in the data set on EV1 [4] (Enterovirus B, read-out: EC50 other) it was 6.96 µM; in [6] (read-out: EC50 CTG), 250 nM; in [6] (read-out: EC50 CTxG), 1020 nM; in the data set with EV1 [7] (Enterovirus B, RPE, read-out: EC50 CTxG), 80 nM. Further, the figures for the EC50 with ZIKV FB-GWUH-2016 strain [8] (read-out: EC50 CTG) and with ZIKV FB-GWUH-2016 strain [8] (read-out: EC50 CTxG) were 920 nM and 70 nM, respectively. In addition, the “SI (minimal selectivity index, CC50/EC50)” value was greater than 500 with HSV-1 [3] (HSV-1, RPE cells); greater than 29 in [6]; greater than 4 in the data set on EV1 [7]; 23 with ZIKV FB-GWUH-2016 strain [8] (ZIKV, RPE cells).

As to Bortezamib, the CC50 in the data set on A549 cells is greater than 100 µM. For the same molecule, the “screen hit against RVFV” value in [9] is listed as “identified”. The EC50 in [9] (read-out: EC50 other) is less than 390 nM.

These data come from paper PMC7113852 (Antiviral Research, 2018).
